ChEMBL document CHEMBL4359855, “Targeting IRAK4 for Degradation with PROTACs” (ACS Med Chem Lett, 2019)
Converted amounts (≈) assume the structure as drawn. The source made the active and inactive calls. The calls are words filed in the database; no cut-off is given here.

Tests used:
[1] = biological target: T1, von Hippel-Lindau disease tumor suppressor/Interleukin-1 receptor-associated kinase 4 (Homo sapiens, UniProt Q9NWZ3+P40337); assay: Protac activity at VHL/IRAK4 in human PBMC assessed as induction of degradation of IRAK4 incubated for 24 hrs by Western blot analysis relative to control; type: protein assay
Method in brief: (§1)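 PBMCs exposed to rising compound concentrations for 24 h. IRAK4 protein read by Western blot against DMSO-treated cells. Dmax is the maximum degradation observed.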
Target sequence in this assay (P40337 whole entry, looked up, one chain of several): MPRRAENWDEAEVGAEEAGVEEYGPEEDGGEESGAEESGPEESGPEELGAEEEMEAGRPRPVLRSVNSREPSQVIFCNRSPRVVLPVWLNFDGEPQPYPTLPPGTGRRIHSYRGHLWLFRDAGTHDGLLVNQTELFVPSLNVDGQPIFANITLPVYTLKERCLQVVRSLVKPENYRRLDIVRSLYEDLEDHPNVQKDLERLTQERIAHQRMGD

[2] = biological target: T2, Interleukin-1 receptor-associated kinase 4 (Homo sapiens, UniProt Q9NWZ3); assay: Binding affinity to human IRK4 using myelin basic protein as substrate by [gamma-33P]-ATP assay
T2 sequence (Q9NWZ3 whole entry): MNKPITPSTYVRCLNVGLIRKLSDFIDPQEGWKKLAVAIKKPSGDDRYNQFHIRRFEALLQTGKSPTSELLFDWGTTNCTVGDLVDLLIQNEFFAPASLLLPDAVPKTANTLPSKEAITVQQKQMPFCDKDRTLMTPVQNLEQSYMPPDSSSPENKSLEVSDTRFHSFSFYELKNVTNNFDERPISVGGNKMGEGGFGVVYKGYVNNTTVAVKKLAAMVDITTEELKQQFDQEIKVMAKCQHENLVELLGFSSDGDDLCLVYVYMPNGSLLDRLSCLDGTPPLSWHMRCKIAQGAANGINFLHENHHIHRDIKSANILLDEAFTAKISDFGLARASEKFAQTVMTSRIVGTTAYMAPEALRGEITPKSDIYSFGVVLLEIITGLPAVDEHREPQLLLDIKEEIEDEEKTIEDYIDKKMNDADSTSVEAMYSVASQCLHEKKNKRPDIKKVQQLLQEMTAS

[3] = biological target: Interleukin-1 receptor-associated kinase 1 (Homo sapiens, UniProt P51617); assay: Binding affinity to human IRK1 using myelin basic protein as substrate by [gamma-33P]-ATP assay
[4] = Chromatographic hydrophobicity index, log D of compound at pH 7.4; type: physicochemical; conditions: buffer
[5] = biological target: T1, von Hippel-Lindau disease tumor suppressor/Interleukin-1 receptor-associated kinase 4; assay: Protac activity at VHL/IRAK4 in human PBMCs assessed as induction of degradation of IRAK4 at 0.1 to 10 uM incubated for 24 hrs by Western blot analysis
Target sequence in this assay (P40337 whole entry, looked up, one chain of several): as the sequence (P40337 whole entry, looked up, one chain of several) above

[6] = biological target: Protein cereblon/Interleukin-1 receptor-associated kinase 4 (Homo sapiens) (UniProt Q9NWZ3+Q96SW2); assay: Protac activity at CRBN/IRAK4 in human PBMC assessed as induction of degradation of IRAK4 incubated for 24 hrs by Western blot analysis relative to control; type: protein assay; method in brief: as §1
[7] = biological target: T1, von Hippel-Lindau disease tumor suppressor/Interleukin-1 receptor-associated kinase 4; assay: Protac activity at VHL/IRAK4 in human PBMC assessed as induction of degradation of IRAK4 incubated for 24 hrs by Western blot analysis; type: protein assay; method in brief: as §1
Target sequence in this assay (P40337 whole entry, one chain of several): as the sequence (P40337 whole entry, looked up, one chain of several) above

[8] = Solubility of compound; type: physicochemical
[9] = biological target: E3 ubiquitin-protein ligase XIAP/Interleukin-1 receptor-associated kinase 4 (Homo sapiens) (UniProt Q9NWZ3+P98170); assay: Protac activity at IAP/IRAK4 in human PBMC assessed as induction of degradation of IRAK4 incubated for 24 hrs by Western blot analysis relative to control; type: protein assay; method in brief: as §1
[10] = biological target: T1, von Hippel-Lindau disease tumor suppressor/Interleukin-1 receptor-associated kinase 4; assay: Protac activity at VHL/IRAK4 in human epoxomicin PBMC assessed as increase in p21 accumulation at 0.01 to 10 uM incubated for 22 hrs by Western blot analysis; type: protein assay
Method in brief: (§2)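 PBMCs pretreated 2 h with 10 μM epoxomicin, then given compound for a further 22 h. IRAK4 and p21 (proteasome-inhibition marker) read by Western blot against DMSO-treated cells.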
Target sequence in this assay (P40337 whole entry, looked up, one chain of several): as the sequence (P40337 whole entry, looked up, one chain of several) above

[11] = biological target: T3, von Hippel-Lindau disease tumor suppressor/Interleukin-1 receptor-associated kinase 4 (Homo sapiens, UniProt P40337+Q9NWZ3); assay: Protac activity at VHL/IRAK4 in human PBMC assessed as reduction in R848-stimulated IL-1beta level preincubated for 18 hrs followed by R848-stimulation and measured after 8 hrs by MSD assay; type: protein assay
Method in brief: (§3)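 PBMCs pretreated 18 h with compound, then stimulated 8 h with R848 (2.5 μg/mL). Secreted cytokines measured by MSD electrochemiluminescence.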

[12] = biological target: T3, von Hippel-Lindau disease tumor suppressor/Interleukin-1 receptor-associated kinase 4; assay: Protac activity at VHL/IRAK4 in human PBMC assessed as reduction in R848-stimulated IFNgamma preincubated for 18 hrs followed by R848 stimulation and measured after 8 hrs by MSD assay; type: protein assay; method in brief: as §3
[13] = biological target: T3, von Hippel-Lindau disease tumor suppressor/Interleukin-1 receptor-associated kinase 4; assay: Protac activity at VHL/IRAK4 in human PBMC assessed as reduction in R848-stimulated IL-6 level preincubated for 18 hrs followed by R848 stimulation and measured after 8 hrs by MSD assay; type: protein assay; method in brief: as §3
[14] = biological target: T3, von Hippel-Lindau disease tumor suppressor/Interleukin-1 receptor-associated kinase 4; assay: Protac activity at VHL/IRAK4 in human PBMC assessed as reduction in R848-stimulated IL-8 level preincubated for 18 hrs followed by R848 stimulation and measured after 8 hrs by MSD assay; type: protein assay; method in brief: as §3
[15] = biological target: T3, von Hippel-Lindau disease tumor suppressor/Interleukin-1 receptor-associated kinase 4; assay: Protac activity at VHL/IRAK4 in human PBMC assessed as reduction in R848-stimulated IL-10 level preincubated for 18 hrs followed by R848 stimulation and measured after 8 hrs by MSD assay; type: protein assay; method in brief: as §3
[16] = biological target: T3, von Hippel-Lindau disease tumor suppressor/Interleukin-1 receptor-associated kinase 4; assay: Protac activity at VHL/IRAK4 in human PBMC assessed as reduction in R848-stimulated TNFalpha level preincubated for 18 hrs followed by R848 stimulation and measured after 8 hrs by MSD assay; type: protein assay; method in brief: as §3
[17] = biological target: T1, von Hippel-Lindau disease tumor suppressor/Interleukin-1 receptor-associated kinase 4; assay: Protac activity at VHL/IRAK4 in human dermal fibroblast assessed as induction of degradation of IRAK4 incubated for 24 hrs by Western blot analysis; type: protein assay
Method in brief: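 Human dermal fibroblasts treated with compound for 24 h. IRAK4 protein measured by Western blot and DC50 derived.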
Target sequence in this assay (P40337 whole entry, one chain of several): as the sequence (P40337 whole entry, looked up, one chain of several) above

[18] = biological target: T1, von Hippel-Lindau disease tumor suppressor/Interleukin-1 receptor-associated kinase 4; assay: Protac activity at VHL/IRAK4 in human dermal fibroblast assessed as reduction in IL-1beta stimulated IL-6 level at 300 nM incubated for 18 hrs followed by IL-1beta stimulation further incubated for 8 hrs by MSD assay; type: protein assay
Method in brief: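 Human dermal fibroblasts pretreated 18 h with 300 nM compound, then stimulated 8 h with IL-1β (10 ng/mL). Secreted IL-6 measured. n = 4, mean ± SE.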
Target sequence in this assay (P40337 whole entry, looked up, one chain of several): as the sequence (P40337 whole entry, looked up, one chain of several) above

[19] = biological target: T1, von Hippel-Lindau disease tumor suppressor/Interleukin-1 receptor-associated kinase 4; assay: Protac activity at VHL/IRAK4 in human epoxomicin pretreated PBMC assessed as induction of degradation of IRAK4 at 0.01 to 10 uM incubated for 22 hrs by Western blot analysis; type: protein assay; method in brief: as §2
Target sequence in this assay (P40337 whole entry, looked up, one chain of several): as the sequence (P40337 whole entry, looked up, one chain of several) above

[20] = biological target: T1, von Hippel-Lindau disease tumor suppressor/Interleukin-1 receptor-associated kinase 4; assay: Protac activity at VHL/IRAK4 in human PBMC assessed as induction of degradation of IRAK4 at 3 uM incubated for 24 hrs by Western blot analysis relative to control; type: protein assay; method in brief: as §1
Target sequence in this assay (P40337 whole entry, looked up, one chain of several): as the sequence (P40337 whole entry, looked up, one chain of several) above

[21] = biological target: T1, von Hippel-Lindau disease tumor suppressor/Interleukin-1 receptor-associated kinase 4; assay: Protac activity at VHL/IRAK4 in human PBMC assessed as remaining IRAK4 level at 100 nM incubated for 24 hrs by Western blot analysis relative to control; type: protein assay; method in brief: as §1
[22] = biological target: T1, von Hippel-Lindau disease tumor suppressor/Interleukin-1 receptor-associated kinase 4; assay: Protac activity at VHL/IRAK4 in human PBMC assessed as remaining IRAK4 level at 300 nM incubated for 24 hrs by Western blot analysis relative to control; type: protein assay; method in brief: as §1
[23] = biological target: T1, von Hippel-Lindau disease tumor suppressor/Interleukin-1 receptor-associated kinase 4; assay: Protac activity at VHL/IRAK4 in human PBMC assessed as remaining IRAK4 level at 1 uM incubated for 24 hrs by Western blot analysis relative to control; type: protein assay; method in brief: as §1
[24] = biological target: T1, von Hippel-Lindau disease tumor suppressor/Interleukin-1 receptor-associated kinase 4; assay: Protac activity at VHL/IRAK4 in human PBMC assessed as remaining IRAK4 level at 10 uM incubated for 24 hrs by Western blot analysis relative to control; type: protein assay; method in brief: as §1

Sequence of Interleukin-1 receptor-associated kinase 1 (P51617 whole entry): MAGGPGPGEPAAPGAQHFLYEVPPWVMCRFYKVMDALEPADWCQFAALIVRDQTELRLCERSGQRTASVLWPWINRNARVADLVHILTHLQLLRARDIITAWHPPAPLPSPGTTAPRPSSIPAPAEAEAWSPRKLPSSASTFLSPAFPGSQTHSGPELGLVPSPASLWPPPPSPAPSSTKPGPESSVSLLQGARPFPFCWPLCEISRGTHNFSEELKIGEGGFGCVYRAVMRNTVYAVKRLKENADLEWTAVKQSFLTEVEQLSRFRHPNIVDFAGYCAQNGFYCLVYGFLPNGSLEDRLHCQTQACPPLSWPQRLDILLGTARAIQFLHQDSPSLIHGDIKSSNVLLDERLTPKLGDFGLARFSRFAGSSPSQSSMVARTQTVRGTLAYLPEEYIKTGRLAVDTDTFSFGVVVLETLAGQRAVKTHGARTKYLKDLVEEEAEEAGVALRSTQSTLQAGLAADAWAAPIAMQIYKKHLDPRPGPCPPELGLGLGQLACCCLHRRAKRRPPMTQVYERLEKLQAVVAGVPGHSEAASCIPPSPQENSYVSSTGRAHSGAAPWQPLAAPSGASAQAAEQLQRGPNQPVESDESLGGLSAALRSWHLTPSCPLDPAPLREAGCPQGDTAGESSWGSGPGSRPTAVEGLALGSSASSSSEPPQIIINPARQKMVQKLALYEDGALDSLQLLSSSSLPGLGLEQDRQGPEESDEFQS
T3 sequence (P40337 whole entry, one chain of several): as the sequence (P40337 whole entry, looked up, one chain of several) above
Sequence of Protein cereblon/Interleukin-1 receptor-associated kinase 4 (Homo sapiens) (Q96SW2 whole entry, looked up, one chain of several): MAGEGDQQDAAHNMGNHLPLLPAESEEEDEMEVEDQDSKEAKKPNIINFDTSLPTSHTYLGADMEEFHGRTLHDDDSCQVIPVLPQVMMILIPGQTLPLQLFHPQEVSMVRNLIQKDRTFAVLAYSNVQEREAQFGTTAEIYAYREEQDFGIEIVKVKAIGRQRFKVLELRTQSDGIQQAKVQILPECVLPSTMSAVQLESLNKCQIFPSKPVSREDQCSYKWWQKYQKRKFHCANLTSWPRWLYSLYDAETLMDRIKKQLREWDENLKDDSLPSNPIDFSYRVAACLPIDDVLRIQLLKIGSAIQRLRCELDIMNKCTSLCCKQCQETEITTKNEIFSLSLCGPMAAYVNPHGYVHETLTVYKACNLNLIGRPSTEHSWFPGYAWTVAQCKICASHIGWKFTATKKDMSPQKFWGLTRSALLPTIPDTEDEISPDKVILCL
Sequence of E3 ubiquitin-protein ligase XIAP/Interleukin-1 receptor-associated kinase 4 (Homo sapiens) (P98170 whole entry, looked up, one chain of several): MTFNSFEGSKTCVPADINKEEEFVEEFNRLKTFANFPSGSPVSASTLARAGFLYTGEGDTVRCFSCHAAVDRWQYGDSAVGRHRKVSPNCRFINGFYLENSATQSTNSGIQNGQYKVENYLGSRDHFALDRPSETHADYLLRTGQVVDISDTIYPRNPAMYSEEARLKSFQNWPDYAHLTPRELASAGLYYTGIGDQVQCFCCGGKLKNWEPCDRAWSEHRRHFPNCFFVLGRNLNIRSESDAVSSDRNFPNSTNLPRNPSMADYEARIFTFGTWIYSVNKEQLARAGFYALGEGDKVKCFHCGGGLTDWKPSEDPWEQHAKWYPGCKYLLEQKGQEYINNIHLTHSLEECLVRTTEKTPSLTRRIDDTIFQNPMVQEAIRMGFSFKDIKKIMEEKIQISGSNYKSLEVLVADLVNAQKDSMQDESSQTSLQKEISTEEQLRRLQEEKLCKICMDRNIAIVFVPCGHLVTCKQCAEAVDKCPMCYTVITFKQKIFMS

IC50 [2]	IC50 [3]	Chromatographic log D at pH 7.4 (ChromLogD) [4]	Activity [5]	Compound	further results
0.29 nM	> 10000 nM	3.18	inactive	COc1cc2c(OC[C@@H]3CCC(=O)N3)ncc(C#CCOCCOCCOCCC(=O)N[C@H](C(=O)N3C[C@H](O)C[C@H]3C(=O)NCc3ccc(-c4scnc4C)cc3)C(C)(C)C)c2cc1C(N)=O	Emax [1]: 0%
		6.44		CC[C@@H]1[C@H](F)C(=O)N[C@@H]1COc1ncc(C#CCCCCCCCCCCC(=O)N[C@H](C(=O)N2CC(O)CC2C(=O)NCc2ccc(-c3scnc3C)cc2)C(C)(C)C)c2cc(C(N)=O)c(OC)cc12 (single isomer, unassigned)	DC50 [7]: 259 nM; solubility [8]: < 1 µM
0.022 nM	> 10000 nM	3.79	inactive	CN[C@@H](C)C(=O)N[C@H](C(=O)N1C[C@@H](NC(=O)CCOCCOCCOCC#Cc2cnc(OC[C@@H]3CCC(=O)N3)c3cc(OC)c(C(N)=O)cc23)C[C@H]1C(=O)N[C@@H]1CCCc2ccccc21)C1CCCCC1	Emax [9]: 0%
			inactive	COc1cc2c(OC[C@@H]3CCC(=O)N3)ncc(C#CCCC(=O)N[C@H](C(=O)N3C[C@H](O)C[C@H]3C(=O)NCc3ccc(-c4scnc4C)cc3)C(C)(C)C)c2cc1C(N)=O	
		4.97		CC[C@@H]1[C@H](F)C(=O)N[C@@H]1COc1ncc(C#CCN2CCC3(CC2)CCN(c2ncc(C(=O)N[C@H](C(=O)N4C[C@H](O)C[C@H]4C(=O)NCc4ccc(-c5scnc5C)cc4)C(C)(C)C)cn2)CC3)c2cc(C(N)=O)c(OC)cc12	DC50 [7]: 151 nM; solubility [8]: 5 µM (≈ 5.43 µg/mL); Activity [10]: Active; IC50 [11]: 39.8 nM; IC50 [12]: 31.6 nM; IC50 [13]: 63.1 nM; IC50 [14]: 79.4 nM; IC50 [15]: 316 nM; IC50 [16]: 50.1 nM; DC50 [17]: 36 nM; Activity [18]: inactive; Activity [19]: inactive
			inactive	COc1cc2c(OC[C@@H]3CCC(=O)N3)ncc(C#CCCCC(=O)N[C@H](C(=O)N3C[C@H](O)C[C@H]3C(=O)NCc3ccc(-c4scnc4C)cc3)C(C)(C)C)c2cc1C(N)=O	
0.099 nM	> 10000 nM	5.82		COc1cc2c(OC[C@@H]3CCC(=O)N3)ncc(C#CCCCCCCCCCCC(=O)N[C@H](C(=O)N3C[C@H](O)C[C@H]3C(=O)NCc3ccc(-c4scnc4C)cc3)C(C)(C)C)c2cc1C(N)=O	Emax [20]: 50%; Activity [21]: 101%; Activity [22]: 80%; Activity [23]: 81%; Activity [24]: 65%

Second part, the molecule before the results:

Compound	IC50 [2]	IC50 [3]	Chromatographic log D at pH 7.4 (ChromLogD) [4]	Activity [5]	further results
COc1cc2c(OC[C@@H]3CCC(=O)N3)ncc(C#CCOCCOCCOCCOc3cccc4c3C(=O)N(C3CCC(=O)NC3=O)C4=O)c2cc1C(N)=O (some centres not stated)				inactive	Emax [6]: 0%
CN[C@@H](C)C(=O)N[C@H](C(=O)N1C[C@@H](NC(=O)CCCCCCCCCCC#Cc2cnc(OC[C@@H]3CCC(=O)N3)c3cc(OC)c(C(N)=O)cc23)C[C@H]1C(=O)N[C@@H]1CCCc2ccccc21)C1CCCCC1	21 nM	6940 nM	6.56	inactive	Emax [9]: 0%
COc1cc2c(OC[C@@H]3CCC(=O)N3)ncc(Br)c2cc1C(N)=O	2.1 nM	> 10000 nM	2.1		
CC[C@@H]1[C@H](F)C(=O)N[C@@H]1COc1nccc2cc(C(N)=O)c(OC)cc12					Activity [18]: inactive
COc1cc2c(OC[C@@H]3CCC(=O)N3)ncc(C#CCCCCCCCCCCOc3cccc4c3C(=O)N(C3CCC(=O)NC3=O)C4=O)c2cc1C(N)=O (some centres not stated)	2.5 nM	> 10000 nM	6.01	inactive	Emax [6]: 0%
